Data on 1 molecule can be found in ChEMBL document CHEMBL4425108, “A Selective and Slowly Reversible Inhibitor of l-Type Amino Acid Transporter 1 (LAT1) Potentiates Antiproliferative Drug Efficacy in Cancer Cells” (J Med Chem, 2016).

The inhibition in vivo is the percentage by which the read-out fell short of the control. By fraction unbound is commonly meant free concentration divided by total concentration. A high value points to much free substance. Broadly, the IC50 is the concentration that gives 50% inhibition. The Tmax is the time from dosing to the highest level. The term inhibition denotes the change of the read-out against control, counted positive when it falls. The low end stands for a response near the control, the high end for a response far below the control.

Data set [1] in a line: Unbound AUC (0 to 480 mins) in mouse brain at 23 umol/kg, ip administered as bolus by LC-MS analysis. It counts as ADME, organism-based. The following applies: in vivo. In outline: (§1)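 Male mice (25 ± 5 g) dosed i.p. as a bolus at 23 µmol/kg in DMSO/hydroxypropyl-β-cyclodextrin/saline vehicle, sampled at time points 10–480 min; plasma and tissue homogenates (1:3 water) analysed by LC-MS. […] Mean ± SEM.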

Data set [2] has as its target T1, Large neutral amino acids transporter small subunit 1 (Mus musculus, UniProt Q9Z127). Kind of data set: Drug uptake in mouse brain assessed as LAT1-mediated unidirectional transfer constant measured after perfusion. It counts as ADME, tissue-based. The following applies: in vivo. A digest of the protocol:
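In situ brain perfusion in anaesthetised male mice used 100 µM compound at 37 °C, 2.5 mL/min, for 60 s, then 2 s drug-free buffer at 4 °C. Kin = Qtot/(Cpf × T); mean ± SD, n=3.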

Data set [3] has as its system Mus musculus. Kind of data set: Binding affinity to LAT1 in mouse brain assessed as inhibition of [14C]-L-leucine uptake at 23 umol/kg, ip measured 180 mins post perfusion with [14C]-L-leucine. It is filed as functional. The following applies: 3 h. A digest of the protocol: (§2)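 Mice under ketamine/xylazine anaesthesia had the right common carotid artery cannulated. Brains were perfused at 37 °C, 2.5 mL/min, for 30 s with 0.157 µM [14C]-L-leucine, then 2 s with analyte-free buffer at 4 °C. Perfusion took place 10 or 180 min after 23 µmol/kg i.p. dosing.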

Data set [4] in a line: Fraction unbound in mouse heart at 23 umol/kg, ip administered as bolus by LC-MS analysis. It is filed as ADME, organism-based. In outline: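 Unbound fraction was measured by equilibrium dialysis at 100 µM in mouse plasma and in brain, liver, kidney, heart and prostate homogenates.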
Data set [5] relates to Mus musculus. Put plainly: Binding affinity to LAT1 in mouse brain assessed as inhibition of [14C]-L-leucine uptake at 23 umol/kg, ip measured 10 mins post perfusion with [14C]-L-leucine. It counts as functional. A digest of the protocol:
as §2

Data set [6] concerns MCF7. Put plainly: Antiproliferative activity against human MCF7 cells assessed as reduction in cell viability measured after 72 hrs by resazurin dye-based fluorimetric analysis. It is filed as functional. In outline: (§3)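 MCF-7 cells were seeded at 2 × 10^4 cells/well on collagen-coated plates and treated one day later. Agents were given alone or combined (25 or 100 µM with 100 µM partner drug) in growth medium for 3 days. Viability was read daily by resazurin fluorescence (ex 560/em 590 nm) and expressed relative to untreated controls.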
In general terms: The colour change of resazurin is a common sign of viable cells or microbes.

Data set [7] concerns MCF7. Kind of data set: Antiproliferative activity against human MCF7 cells assessed as reduction in cell viability at 25 uM measured after 24 hrs by resazurin dye-based fluorimetric analysis. It is filed as functional. A digest of the protocol:
as §3

Data set [8] deals with MCF7. Put plainly: Antiproliferative activity against human MCF7 cells assessed as reduction in cell viability at 25 measured after 48 hrs by resazurin dye-based fluorimetric analysis. It is filed as functional. In outline: as §3
Data set [9] is described as follows: fCmax in mouse liver at 23 umol/kg, ip administered as bolus by LC-MS analysis. It counts as ADME, organism-based. The following applies: in vivo. A digest of the protocol:
as §1

Data set [10] is described as follows: Tmax in mouse prostate at 23 umol/kg, ip administered as bolus by LC-MS analysis. It counts as ADME, organism-based, Prostate gland. In outline: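 Adult male mice (25 ± 5 g) given a single i.p. bolus of 23 µmol/kg, dosing solution 1.36 mM in 10% (v/v) DMSO, 20% (w/v) hydroxypropyl-β-cyclodextrin, 0.9% NaCl in water. Decapitation at time points 10–480 min; plasma, brain, liver, prostate, kidney, heart collected. Acetonitrile precipitation with repaglinide internal standard, LC-MS (ESI positive). tmax and t½β taken from concentration-time data; mean ± SEM, n=3.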

A short description of data set [11]: Cmax in mouse heart at 23 umol/kg, ip administered as bolus by LC-MS analysis. It counts as ADME, organism-based. Also on record: dose 23 umol/kg, route intraperitoneal. The following applies: in vivo. In outline:
(§4)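 Male adult mice (25 ± 5 g) given a single i.p. bolus at 23 µmol/kg. The dosing solution was 1.36 mM in 10% (v/v) DMSO, 20% (w/v) hydroxypropyl-β-cyclodextrin and 0.9% NaCl. Animals were decapitated at seven time points from 10 to 480 min. Plasma and tissues were acetonitrile-precipitated with repaglinide internal standard and analysed by LC-MS. Parameters were derived from concentration–time data, mean ± SEM (n=3).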

Data set [12] concerns the target T2, Large neutral amino acids transporter small subunit 1 (Homo sapiens, UniProt Q01650). Put plainly: Competitive binding to LAT1 in human MCF7 cells at 100 uM after 30 mins in presence of OATP 1B1/1B3 inhibitor rifampicin by HPLC analysis. It counts as cell-based. In outline: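 MCF-7 cells incubated 30 min at 37 °C in HBSS (pH 7.4) holding 100 µM test compound plus 500 µM competitor. Cells washed three times with ice-cold HBSS and lysed in 0.1 M NaOH. Cell-associated compound measured by HPLC against a lysate-spiked standard curve and normalised to protein. Mean ± SD, n=3.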

Data set [13] in a line: Unbound AUC (0 to 480 mins) in mouse plasma at 23 umol/kg, ip administered as bolus by LC-MS analysis. The following applies: in vivo. It is filed as ADME, organism-based. A digest of the protocol:
as §1

Data set [14] concerns the target T1, Large neutral amino acids transporter small subunit 1. Put plainly: Ratio of Kin for L-leucine to Kin for test compound for LAT1-mediated drug uptake in mouse brain. It counts as ADME, tissue-based. The following applies: in vivo. A digest of the protocol:
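In situ brain perfusion in anaesthetised adult male mice (ketamine/xylazine i.p.) via right common carotid at 2.5 mL/min, 37 °C. Perfusate was 0.157 µM [14C]-L-leucine for 30 s or 100 µM test compound for 60 s, then 2 s drug-free buffer at 4 °C. Kin = Qtot/(Cpf × T). Mean ± SD, n=3-4.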

Data set [15] concerns the target T2, Large neutral amino acids transporter small subunit 1. Kind of data set: Inhibition of LAT1 in human MCF7 cells assessed as potentiation of bestatin-induced antiproliferative activity by measuring reduction in cell viability at 25 uM measured after 72 hrs by resazurin dye-based fluorimetric analysis. In outline: (§5)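 MCF-7 cells seeded 2 × 10^4/well on collagen-coated plates, treated one day later in growth medium with inhibitor (25 or 100 µM) plus bestatin or cisplatin (100 µM) for up to 3 days. Viability read daily by resazurin fluorescence (ex 560/em 590 nm). Viability is treated relative to untreated control. Mean ± SD, n=3.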

Data set [16] in a line: Terminal half life in mouse brain at 23 umol/kg, ip administered as bolus by LC-MS analysis. It counts as ADME, organism-based. Particulars: read-out: beta t1/2. In outline:
as §4

The target of data set [17] is T2, Large neutral amino acids transporter small subunit 1. Kind of data set: Competitive inhibition of [14C]-L-leucine uptake at LAT1 in human MCF7 cells at 100 uM preincubated for 10 mins followed by addition of substrate measured during 5 mins by liquid scintillation counting. It is filed as cell-based. In outline: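 MCF-7 cells seeded 1 × 10^5/well, used one day later. Washed and pre-incubated 10 min at 37 °C in choline-chloride HBSS (Na+-free, 25 mM HEPES, pH 7.4), then 5 min at 37 °C with 0.157 µM [14C]-L-leucine plus 1-1000 µM inhibitor (DMSO blank). Ice-cold washes, NaOH lysis, scintillation counting. IC50 by nonlinear regression over 8 concentrations. Mean ± SD, n=3.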

The nature of data set [18]: Cmax in mouse prostate at 23 umol/kg, ip administered as bolus by LC-MS analysis. It is filed as ADME, organism-based, Prostate gland. Also on record: dose 23 umol/kg, route intraperitoneal. The following applies: in vivo. In outline: as §4
Data set [19] has as its system MCF7. Put plainly: Antiproliferative activity against human MCF7 cells assessed as reduction in cell viability at 25 measured after 72 hrs by resazurin dye-based fluorimetric analysis. It is filed as functional. In outline:
as §3

The nature of data set [20]: fCmax in mouse plasma at 23 umol/kg, ip administered as bolus by LC-MS analysis. It is filed as ADME, organism-based. Particulars: in vivo. A digest of the protocol:
as §1

Data set [21] has as its target T2, Large neutral amino acids transporter small subunit 1. Put plainly: Inhibition of LAT1 in human MCF7 cells assessed as potentiation of bestatin-induced antiproliferative activity by measuring reduction in cell viability at 100 uM measured after 72 hrs by resazurin dye-based fluorimetric analysis. In outline:
as §5

The structures appear in SMILES notation. Active and inactive are the calls of the source. No cut-off for these calls is given here.

T2 sequence (Q01650 whole entry): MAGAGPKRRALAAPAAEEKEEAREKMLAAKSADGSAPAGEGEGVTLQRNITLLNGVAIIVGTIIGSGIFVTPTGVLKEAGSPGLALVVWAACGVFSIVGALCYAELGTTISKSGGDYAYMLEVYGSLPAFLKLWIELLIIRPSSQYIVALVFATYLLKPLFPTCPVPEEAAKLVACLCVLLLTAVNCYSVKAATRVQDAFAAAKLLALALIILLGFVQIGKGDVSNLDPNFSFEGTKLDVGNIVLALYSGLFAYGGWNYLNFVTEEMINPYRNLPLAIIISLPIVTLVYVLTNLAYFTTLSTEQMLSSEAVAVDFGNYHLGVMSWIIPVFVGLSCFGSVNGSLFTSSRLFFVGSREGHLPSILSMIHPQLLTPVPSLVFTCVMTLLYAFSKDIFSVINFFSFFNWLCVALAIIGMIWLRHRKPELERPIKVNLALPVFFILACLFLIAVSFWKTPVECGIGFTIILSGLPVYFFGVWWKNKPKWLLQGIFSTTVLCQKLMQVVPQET
T1 sequence (Q9Z127 whole entry, the tested form may be a part): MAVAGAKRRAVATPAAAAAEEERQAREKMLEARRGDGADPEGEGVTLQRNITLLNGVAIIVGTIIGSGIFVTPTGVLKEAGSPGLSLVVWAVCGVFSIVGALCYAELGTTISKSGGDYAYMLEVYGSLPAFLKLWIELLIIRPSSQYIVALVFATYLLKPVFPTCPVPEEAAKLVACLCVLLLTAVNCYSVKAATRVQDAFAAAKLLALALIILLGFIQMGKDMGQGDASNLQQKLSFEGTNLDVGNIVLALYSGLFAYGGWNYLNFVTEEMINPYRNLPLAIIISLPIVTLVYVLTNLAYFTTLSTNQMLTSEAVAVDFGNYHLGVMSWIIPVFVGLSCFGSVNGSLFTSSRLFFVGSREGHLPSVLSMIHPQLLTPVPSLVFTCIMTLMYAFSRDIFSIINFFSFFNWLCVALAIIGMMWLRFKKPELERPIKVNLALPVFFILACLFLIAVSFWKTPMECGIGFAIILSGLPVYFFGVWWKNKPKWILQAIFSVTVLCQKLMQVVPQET

As to `CNC(=O)COc1ccc(-c2c(C#N)c(NC(=O)c3cccc(C[C@H](N)C(=O)O)c3)n3c(nc4ccccc43)c2C#N)cc1`, the values for the fAUC in [1] and in data set [13] were 0.1 nmol/g/min and 7.8 nmol/min/mL, respectively. Also, the Kin in [2] is recorded as 8.2 ×10⁻⁵ ml/s/g. Moreover, the figures for the inhibition in vivo at 23 µmol/kg in the data set with Mus musculus [3] and in the data set with Mus musculus [5] were 14% and 27%, respectively. This molecule gave a fraction unbound in data set [4] of 0.0162. Further, the Activity result was “Dose-dependent effect” in the data set on MCF7 [6]; 13.9% with MCF7 [7]; 52.6% in data set [15]; 34.8% in the data set on MCF7 [19]; 68.6% in [21]. The IC50 with MCF7 [6] (MCF7, 72 h) was 124 µM. The outcome in the data set on MCF7 [8] was inactive. Further, the fCmax in data set [9] came out at 0.38 nmol/g; in data set [20], 0.19 nmol/mL. The Tmax in [10] is 30 min. Also, the Cmax in data set [11] is recorded as 4.9 nmol/g; in data set [18], 24.1 nmol/g. Further, the outcome in data set [12] was Active. The Ratio in data set [14] worked out at 156. Moreover, in data set [16], the half-life was 71.6 min. In data set [17], this molecule gave an inhibition of 77.8%.
